Test results as given in PMC9086222 (RSC Advances, 2018).
Read-outs that look alike come from different tables or passages of the source.

Experiments:
[1] = cited from earlier work
Caco-2 cells = details: 90 minutes exposure to 3.4 × 10^−2 μCi mL^−1 U-14C-TCDD; cited from earlier work
Caco-2 cell monolayer = details: 24 h; 2.5 nM 2,3,7,8-TCDD; cited from earlier work
Caco-2 cell monolayers [2] = assay: Dioxin transport and cellular association in static Transwell model; assay type: in vitro ADME, human; details: 24 h; for Mass balance (sum of AP, BL compartments and cellular fraction): Transwell, 0.2 ng/mL mixture, n = 3
Summary of the method: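 Caco-2 seeded at 40 000 cells per cm2 on 12-well polyester Transwell inserts (0.4 μm pores, 1.12 cm2) in DMEM+, with medium changed every other day for 21 days. Apical side received DMEM+ with 0.2 ng mL−1 dioxin mixture (1% DMSO); basolateral side received plain DMEM+; exposure 24 h. Both compartments' medium, hexane rinses and trypsinised, freeze–thaw-lysed cells were analysed by GC-HRMS.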

Caco-2 cell monolayers [3] = assay: Dioxin transport and cellular association in dynamic gut-on-a-chip model; assay type: in vitro ADME, human; details: 24 h; for Mass balance (sum of AP, BL compartments and cellular fraction): Chip, 0.2 ng/mL each congener, n = 3
Summary of the method: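 Caco-2 seeded at 75 000 cells per cm2 on a porous polyester membrane clamped between glass slides. Cells attached 72 h without flow, then both sides were perfused 7 days at 25 μL h−1 with 10 mM-bicarbonate DMEM+ at 37 °C. Apical medium then carried 17 congeners (0.2 ng mL−1 each, 1% DMSO) for 24 h. Compartment eluents, hexane rinses and trypsinised, freeze–thaw-lysed cells were analysed by GC-HRMS.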

[4] = predicted; octanol/water; cited from earlier work
[5] = static model (Transwell), 0.2 ng/mL
[6] = dynamic model (chip), 0.2 ng/mL

| Structure (SMILES) | Mass balance (sum of AP, BL compartments and cellular fraction) (Caco-2 cell monolayers [2]) | Mass balance (sum of AP, BL compartments and cellular fraction) (Caco-2 cell monolayers [3]) | log P [4] | also measured |
| --- | --- | --- | --- | --- |
| Clc1cc(Cl)c(-c2cc(Cl)c(Cl)c(Cl)c2Cl)cc1Cl [#180] | – | – | – | log P [1]: > 5 |
| Clc1cc2c(cc1Cl)Oc1cc(Cl)c(Cl)cc1O2 [2,3,7,8-TCDD, 2,3,7,8-tetrachlorodibenzo-p-dioxin] | 81 ± 2% | 85 ± 5% | – | Apical concentration transported to the basal compartment (Caco-2 cells): less than 1.5%; Steady-state cellular association (Caco-2 cells): approximately 13%; Transported across the Caco-2 cell monolayer (Caco-2 cell monolayer): 15%; Relative amount in the cellular fraction (of total exposure) (Caco-2 cell monolayers [2]; [5]): approximately 39%; Transport across the monolayer (basal side compared to total exposed amount) (Caco-2 cell monolayers [2]; [5]): 3%; Relative amount in the cellular fraction (of total exposure) (Caco-2 cell monolayers [3]; [6]): ~56%; Transport across the monolayer (basal side compared to total exposed amount) (Caco-2 cell monolayers [3]; [6]): 3% |
| Clc1cc2c(c(Cl)c1Cl)Oc1cc(Cl)c(Cl)c(Cl)c1O2 [1,2,3,6,7,8-HxCDD] | 92 ± 1% | 92 ± 5% | 7.4 | – |
| Clc1cc2oc3cc(Cl)c(Cl)c(Cl)c3c2c(Cl)c1Cl [1,2,3,7,8,9-HxCDF] | 84 ± 2% | 91 ± 6% | 7.4 | – |
| Clc1ccc(-c2cc(Cl)c(Cl)cc2Cl)cc1Cl [#118] | – | – | – | log P [1]: > 5 |
| Clc1ccc(Cl)c(-c2cc(Cl)ccc2Cl)c1 [PCB#52] | – | – | – | log P [1]: > 5 |
| Clc1cc2oc3c(Cl)c(Cl)c(Cl)c(Cl)c3c2cc1Cl [1,2,3,4,7,8-HxCDF] | 85 ± 2% | 97 ± 7% | 6.9 | – |
| Clc1cc2c(c(Cl)c1Cl)Oc1c(cc(Cl)c(Cl)c1Cl)O2 [1,2,3,7,8,9-HxCDD] | 93 ± 1% | 93 ± 5% | 7.4 | Relative amount in the cellular fraction (of total exposure) (Caco-2 cell monolayers [2]; [5]): 22.5%; Relative amount in the cellular fraction (of total exposure) (Caco-2 cell monolayers [3]; [6]): 33% |
| Clc1cc2c(oc3c(Cl)c(Cl)c(Cl)c(Cl)c32)c(Cl)c1Cl [1,2,3,4,6,7,8-HpCDF] | 93 ± 1% | 97 ± 5% | 7.9 | – |
| Clc1cc2c(oc3c(Cl)c(Cl)c(Cl)cc32)c(Cl)c1Cl [2,3,4,6,7,8-HxCDF] | 87 ± 2% | 97 ± 7% | 7.1 | – |
| Clc1cc(Cl)c(-c2cc(Cl)c(Cl)cc2Cl)cc1Cl [#153] | – | – | – | log P [1]: > 5 |
| Clc1cc2c(c(Cl)c1Cl)Oc1c(Cl)c(Cl)c(Cl)c(Cl)c1O2 [1,2,3,4,6,7,8-HpCDD] | 83 ± 2% | 97 ± 7% | – | – |
| Clc1cc2oc3c(Cl)c(Cl)c(Cl)c(Cl)c3c2c(Cl)c1Cl [1,2,3,4,7,8,9-HpCDF] | 83 ± 2% | 97 ± 7% | – | – |
| Clc1cc2c(oc3cc(Cl)c(Cl)c(Cl)c32)c(Cl)c1Cl [1,2,3,6,7,8-HxCDF] | 93 ± 1% | 94 ± 5% | 6.9 | – |
